From PubChem BioAssay
The list is not random: actives were taken first. Their share in the collection is about 1.5%.
PDI turbidity: inhibitors of human protein disulfide isomerase | inhibition, % at 10 µM | AID 588391 | 0.052% of 350,000 active | PDI insulin aggregation turbidity, A650, 90 min;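 active = mean inhibition across replicates of 30% or more, whatever share of single replicates reach that level; inconclusive = mean inhibition below 30% while every single replicate reaches 30%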
SIRT5 inh: inhibitors of human sirtuin-5 desuccinylase; Q9NXA8; Purified SirT5, succinyl-peptide AMC, trypsin-coupled fluorescence; inhibition, % at 15 µM; 1.1% of 330,000 active; in the data active = inhibition above about 15%; inconclusive = no clear call, values can overlap the other calls
Target sequence (Q9NXA8 whole entry, looked up): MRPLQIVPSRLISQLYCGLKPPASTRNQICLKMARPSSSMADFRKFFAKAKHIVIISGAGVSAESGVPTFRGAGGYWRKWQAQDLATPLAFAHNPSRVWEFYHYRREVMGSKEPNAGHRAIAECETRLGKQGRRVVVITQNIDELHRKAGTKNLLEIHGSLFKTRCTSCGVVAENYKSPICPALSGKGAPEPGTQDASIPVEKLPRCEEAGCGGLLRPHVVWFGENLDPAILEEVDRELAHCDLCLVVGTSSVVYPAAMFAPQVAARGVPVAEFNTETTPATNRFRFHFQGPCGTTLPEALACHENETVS
ERp5 inh: blocks human ERp5 reductase activity on insulin | Q15084 | ERp5 insulin aggregation, absorbance 650 nm, 90 min | inhibition, % at 9.99 µM | 0.05% of 350,000 active;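 active = mean replicate inhibition above about 25%, with every replicate also reaching it, limit read from the data, passing the limit was not always enough; inconclusive = only one of those two criteria met; inactive = neither criterion met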
GSIS activator: GLuc luminescence reporter in INS-1E cells, primary screen for activators of glucose-dependent secretion of insulin; INS-1E GLuc reporter insulin secretion, 2-3 h; 0.61% of 370,000 active; activation, % at 16.6 µM;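 active = lowest replicate activation of at least 40%, so every replicate reaches that level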;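 also: 0% = median of neutral control wells and 100% = median of IBMX positive control wells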
S100A4 inh HTS: blocks human S100A4 binding to myosin IIA peptide | S100A4/TAMRA-MyoIIA peptide fluorescence polarization | 0.14% of 360,000 active | P26447 | inhibition, % at 10.7 µM;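 active = mean inhibition of at least 70% across replicates, with every replicate also reaching that level; inconclusive = mean inhibition reaches 70% but some replicates fall short; inactive = mean inhibition below 70%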
Target sequence (P26447 whole entry, looked up): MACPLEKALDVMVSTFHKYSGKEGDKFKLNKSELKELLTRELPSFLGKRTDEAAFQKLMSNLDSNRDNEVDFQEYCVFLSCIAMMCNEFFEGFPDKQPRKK
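Material: human S100A4 monomer with TAMRA-labelled myosin IIA peptide; buffer or medium: HEPES pH 7.2 with CaCl2, KCl, NaCl, DTT, Triton; compound dosing: one concentration per compound; schedule: 5 min incubation before reading; benchmarks: neutral control DMSO, positive control TFP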
The depositor's hits bear a star; ? = inconclusive; · = no result shown; + = active, no number; ! = not active in a repeat.

SMILES	PDI turbidity	SIRT5 inh	ERp5 inh	GSIS activator	S100A4 inh HTS
CSC(=NC(C)c1ccccc1)NS(=O)(=O)c1cccs1 (stereo not drawn)	2	-2	2	5	-2
C=Cc1cc2c(cc1O)CCC1C2CCC2(C)C(O)CCC12 (stereo not drawn)	2	·	1	·	-2
COCC(=O)Nc1ccc2c(c1)C(=O)N(C)[C@@H]1CC[C@H](CC(=O)OC)O[C@H]1CO2	·	·	·	-3	·
C[C@@]12C(C[C@H](O)[C@@]34C[C@@H](CCC13)[C@@H](CO)C4=O)[C@](C)(C(=O)O)CC[C@@H]2O (stereo partly drawn)	·	-4	0	-7	0
CC(C)(C)C(=O)CSc1nc2ncc(Br)cc2[nH]1	-3	·	·	39	·
FC(F)(F)c1cc(CCN2CCNC[C@@H]2c2ccccc2)cc(C(F)(F)F)c1	2	-10	-4	115*	2
COC(=O)c1ccc(CNC(=O)CSc2nc3ccccc3[nH]2)cc1	-7	-2	1	79*	5
COc1ccc(S(=O)(=O)N(C)c2ccc(C(=O)N3CCOCC3)cc2)cc1OC	-31	0	1	41	6
CCOc1nc(NC(=O)NS(=O)(=O)Oc2ccccc2Cl)nc(-c2ccccc2)n1	-3	·	·	60*	·
O=[N+]([O-])c1cccc(N(CC(O)CN2CCCC2)S(=O)(=O)c2ccccc2)c1 (stereo not drawn)	0	-2	3	-4	-3
COc1ccccc1CNC(=O)C[C@H]1CC[C@H](NC(=O)CC2CC2)[C@@H](CO)O1	·	8	4	13	5
O=C(CN1CCOCC1)N[C@H]1CC[C@@H](CCNC(=O)Nc2cc(F)ccc2F)O[C@@H]1CO	·	-1	11	4	-3
Cc1ccc(-c2ccc([C@@H]3[C@@H](CO)N4CCCCN(S(=O)(=O)c5cccc(C)c5)C[C@@H]34)cc2)cc1	·	17*	-3	·	5
CO[C@@H]1CN(C)C(=O)c2cc(NC(C)=O)ccc2OC[C@H](C)N(C(=O)C2CCCCC2)C[C@H]1C	·	·	·	-6	·
O=S(=O)(NC[C@@H]1CC[C@H]2[C@H](CN2Cc2cccc(-c3ccccn3)c2)O1)c1ccccc1	·	18*	0	·	13
CCC(=O)NC[C@H]1[C@H](c2ccc(C3=CCCC3)cc2)[C@H](CO)N1C(=O)C1CC1	·	·	·	0	·
COC(=O)C[C@H]1CC[C@H]2[C@H](COc3ccc(NC(=O)c4cccc(Cl)c4)cc3C(=O)N2C)O1	·	11	0	-11	6
CCOc1ccc2nc(SCC(=O)NCc3ccc(OC)cc3)[nH]c2c1	-3	27*	1	-12	-5
CCCC#Cc1ccc2c(c1)O[C@H](CN(C)S(=O)(=O)c1cccc(OC)c1)[C@H](C)CN([C@H](C)CO)S2(=O)=O	5	17*!	-3	4	-5
O=C(CN1CCOCC1)NCC[C@H]1CC[C@@H](NS(=O)(=O)c2ccc(Cl)cc2)[C@@H](CO)O1	·	32*	-2	-8	5
O=C(Nc1nc(-c2ccc3c(c2)OCO3)cs1)C1COc2ccccc2O1 (stereo not drawn)	·	16*	-1	-48	2
COc1cccc(NC(=O)N(C)C[C@@H]2OCc3cn(nn3)CCCC(=O)N([C@H](C)CO)C[C@H]2C)c1	2	23*!	2	0	2
C[C@H](CO)N1C[C@H](C)[C@@H](CN(C)C(=O)CN(C)C)Oc2ncc(C3=CCCC3)cc2C1=O	·	1	-3	11	-16
C[C@H](CO)N1C[C@H](C)[C@@H](CN(C)Cc2ccncc2)Oc2ccc(NC(=O)C3CC3)cc2C1=O	·	·	·	0	·
CNC[C@@H]1OCCCC[C@@H](C)Oc2ccc(NC(=O)Nc3ccc(OC)cc3)cc2C(=O)N([C@H](C)CO)C[C@H]1C	·	·	·	-3	·
SMILES	PDI turbidity	SIRT5 inh	ERp5 inh	GSIS activator	S100A4 inh HTS
C[C@H](CO)N1C[C@H](C)[C@H](CN(C)S(=O)(=O)c2cccc(F)c2)Oc2ncc(-c3cc4ccccc4o3)cc2C1=O	·	15*	2	-5	9
Cc1ccc(C(=O)NCCCn2ccnc2)cc1[N+](=O)[O-]	5	·	·	·	·
COC(=O)C1C(=O)NC(SC)=C(C#N)C1c1ccccc1 (stereo not drawn)	0	·	·	40*	·
O=C(C[C@@H]1C[C@H]2c3cc(NC(=O)Nc4ccccc4F)ccc3O[C@H]2[C@H](CO)O1)NCC1CC1	·	22*	-2	0	8
CSc1nc(N)nc2c1ncn2CC(=O)NCc1ccc2c(c1)OCO2	-2	21*	-3	26	-3
COc1ccc(C(=O)N2CCc3cc(OC)c(OC)cc3C2c2ccc(OC)c(OC)c2)cc1OC (stereo not drawn)	0	-3	0	48*	2
COc1ccc(CCN=C(N)NS(=O)(=O)c2ccc(C)c(C)c2)cc1OC	-12	-6	-1	91*	4
C/C=C/c1ccc([C@H]2[C@@H](CO)N(C(=O)CN(C)C)[C@H]2CN(C)C(C)=O)cc1	·	4	1	-2	·
COCCCNc1ccc([N+](=O)[O-])cc1C(=O)Nc1cccc(C)n1	-2	2	7	45*	4
CNC[C@@H]1OCCCC[C@H](C)Oc2ccc(NS(C)(=O)=O)cc2C(=O)N([C@@H](C)CO)C[C@@H]1C	·	5	0	33	89*
COCCNC(=O)C[C@H]1CC[C@@H](NC(=O)NC2CCCC2)[C@@H](CO)O1	·	3	0	2	-14
CSC(=NS(=O)(=O)c1ccc(N)cc1)NS(=O)(=O)c1cccs1	-4	53*	2	·	-17
NC1=NC[C@H](c2ccccc2)N1CCCCC1CCCCC1	-9	·	-5	285*	-4
CC(C)CC#Cc1ccc2c(c1)O[C@@H](CN(C)C(=O)c1cccc(F)c1)[C@H](C)CN([C@@H](C)CO)S2(=O)=O	·	22*	-3	-4	8
O=C(NN1C(=O)/C(=C/C=C/c2ccco2)SC1=S)c1ccncc1	0	43*	-4	·	-32
COc1cc(S(=O)(=O)Nc2ccc(C)cc2)ccc1N=Cc1c(C)c(C#N)c(=O)n(C)c1O	5	1	-8	-2	80*
CC(C)NC(=O)N(C)C[C@@H]1OCCCC[C@H](C)Oc2ccc(NC(=O)C3CCCCC3)cc2C(=O)N([C@@H](C)CO)C[C@H]1C	·	2	1	-7	7
COc1ccc(CNC(=O)CCCn2c(=O)c3cccn3c3cccnc32)cc1	7	·	1	14	-3
CC(C)Cc1ccc(C(C)C(=O)Nc2ccc(O)cc2)cc1 (stereo not drawn)	-9	0	0	-12	6
COC(=O)N/N=C/c1cn(Cc2ccc(Cl)cc2Cl)c2ccccc12	0	20*	8	·	-3
C[C@H]1CN([C@@H](C)CO)S(=O)(=O)c2ccc(C3=CCCCC3)cc2O[C@@H]1CN(C)C(=O)c1ccc(F)cc1	·	16*	0	-12	15
C[C@@H]1CCCCO[C@@H](CN(C)S(=O)(=O)c2ccc(F)cc2)[C@@H](C)CN([C@@H](C)CO)C(=O)c2cc(NS(=O)(=O)c3ccccc3)ccc2O1	·	16*	-2	-26	0
C[C@@H]1CN([C@@H](C)CO)S(=O)(=O)c2ccc(/C=C/c3ccccc3)cc2O[C@H]1CN(C)Cc1cncnc1	·	8	-4	-9	-12
CC(=O)N1N=C(c2ccc(Br)cc2)OC1(C)CC(=O)Nc1ccccc1 (stereo not drawn)	12	·	·	57*	·
